Reference: ChEMBL document CHEMBL1138297, “Design, synthesis, and multivariate quantitative structure-activity relationship of salicylanilides--potent inhibitors of type III secretion in Yersinia” (J Med Chem, 2007)

What was measured:
[1] = system: Yersinia pseudotuberculosis; assay: Effect on T3S in Yersinia pseudotuberculosis 3 pIB29 assessed as inhibition of light emission at 10 uM by luciferase reporter gene assay
Outline: (§1)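 YPIII pIB29 (yopE-luxAB) reporter strain grown overnight at ambient temperature in BHI with 5 mM EGTA and 20 mM MgCl2 to deplete calcium. Culture adjusted to OD600 0.15-0.25 and added to compounds in DMSO (final ≤1%). Incubated 1 h at ambient temperature with shaking, then 2 h at 37 °C. Decanal substrate added and luminescence read at once. Triplicates; repeated on ≥2 occasions.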

[2] = system: Yersinia pseudotuberculosis; assay: Effect on T3S in Yersinia pseudotuberculosis 3 pIB29 assessed as inhibition of light emission at 100 uM by luciferase reporter gene assay; outline: as §1
[3] = system: Yersinia pseudotuberculosis; assay: Effect on T3S in Yersinia pseudotuberculosis 3 pIB29 assessed as inhibition of light emission at 50 uM by luciferase reporter gene assay; outline: as §1
[4] = system: Yersinia pseudotuberculosis; assay: Effect on T3S in Yersinia pseudotuberculosis 3 pIB29 assessed as inhibition of light emission at 20 uM by luciferase reporter gene assay; outline: as §1
[5] = system: Yersinia pseudotuberculosis; assay: Effect on T3S in Yersinia pseudotuberculosis 3 pIB29 assessed as inhibition of light emission at 5 uM by luciferase reporter gene assay; outline: as §1
[6] = system: Yersinia pseudotuberculosis; assay: Effect on T3S in Yersinia pseudotuberculosis 3 pIB29 assessed as inhibition of light emission at 2 uM by luciferase reporter gene assay; outline: as §1
[7] = system: Yersinia pseudotuberculosis; assay: Effect on T3S in Yersinia pseudotuberculosis 3 pIB29 assessed as inhibition of light emission at 1 uM by luciferase reporter gene assay; outline: as §1
[8] = system: Yersinia pseudotuberculosis; assay: Effect on T3S in Yersinia pseudotuberculosis 3 pIB29 assessed as inhibition of light emission at 0.5 uM by luciferase reporter gene assay; outline: as §1

SMILES | inhibition [1] [%] | inhibition [2] [%] | inhibition [3] [%] | inhibition [4] [%] | inhibition [5] [%] | inhibition [6] [%] | inhibition [7] [%] | inhibition [8] [%]
CC(=O)Oc1c(I)cc(I)cc1C(=O)Nc1ccc(SC(F)(F)F)cc1 | 72 | 75 | 71 | 71 | 60 | 19 | 11 | 11
CC(=O)Oc1ccc(Cl)cc1C(=O)Nc1ccc(Cl)c(C)c1 | 99 | 100 | 100 | 100 | 91 | 62 | 50 | 15
CC(=O)Oc1c(I)cc(I)cc1C(=O)Nc1cc(Cl)ccc1F | 34 | 95 | 89 | 58 | 9 | 1 | 1 | 6
CC(=O)Oc1ccc(I)cc1C(=O)Nc1ccc(SC(F)(F)F)cc1 | 58 | 100 | 99 | 74 | 56 | 80 | 52 | 17
O=C(Nc1ccc(Cl)cc1)c1cc(I)cc(I)c1O | 100 | 99 | 100 | 100 | 95 | 60 | 47 | 15
O=C(Nc1cc(Cl)ccc1F)c1cc(I)cc(I)c1O | 53 | 100 | 100 | 92 | 19 | 6 | 2 | 7
O=C(Nc1ccc(SC(F)(F)F)cc1)c1cc(I)cc(I)c1O | 83 | 100 | 100 | 100 | 75 | 39 | 17 | 19
CC(=O)Oc1c(Cl)cccc1C(=O)Nc1ccc(Br)cc1 | 18 | 99 | 78 | 36 | 12 | 9 | 8 | -2
O=C(Nc1ccc(Br)cc1)c1cccc(Cl)c1O | 24 | 100 | 96 | 62 | 12 | 12 | 6 | 5
CC(=O)Oc1ccc(I)cc1C(=O)Nc1ccc(Cl)cc1 | 99 | 100 | 100 | 100 | 99 | 92 | 73 | 58
O=C(Nc1ccc(Cl)cc1)c1cc(I)ccc1O | 91 | 78 | 80 | 85 | 91 | 90 | 68 | 55
